The list is not random: actives were taken first. Their share in the collection is about 1.7%.
Runt-SMMHC FRET: inhibitors of human RUNX1 Runt domain binding to CBFb-SMMHC | Cerulean-Runt/Venus-CBFb-SMMHC FRET ratio 530/480, 1 h | inhibition, % at 20 µM | 220,000 tested, 0.74% active | AID 1434;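 active = mean inhibition across duplicate retests at 20 µM reaching about 50%, limit read from the data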;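 note: 0% = DMSO wells and 100% = wells with excess untagged CBFb-SMMHC; inhibitors lower the FRET ratio by blocking Runt binding to CBFb-SMMHC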
Target sequence (Q01196 whole entry, looked up, the tested form may be a part): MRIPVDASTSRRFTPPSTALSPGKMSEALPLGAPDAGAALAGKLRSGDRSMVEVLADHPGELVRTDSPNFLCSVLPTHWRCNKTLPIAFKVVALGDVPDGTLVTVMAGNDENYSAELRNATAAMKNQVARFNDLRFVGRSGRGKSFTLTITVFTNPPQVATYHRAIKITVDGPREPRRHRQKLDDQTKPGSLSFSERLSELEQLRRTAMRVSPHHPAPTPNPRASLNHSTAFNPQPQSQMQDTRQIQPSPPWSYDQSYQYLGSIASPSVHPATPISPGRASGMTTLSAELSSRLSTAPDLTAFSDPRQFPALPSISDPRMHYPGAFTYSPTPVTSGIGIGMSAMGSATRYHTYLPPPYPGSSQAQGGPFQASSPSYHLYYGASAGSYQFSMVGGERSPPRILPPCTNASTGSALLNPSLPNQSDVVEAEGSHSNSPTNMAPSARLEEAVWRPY
Target sequence (Q13951 whole entry, looked up, the tested form may be a part): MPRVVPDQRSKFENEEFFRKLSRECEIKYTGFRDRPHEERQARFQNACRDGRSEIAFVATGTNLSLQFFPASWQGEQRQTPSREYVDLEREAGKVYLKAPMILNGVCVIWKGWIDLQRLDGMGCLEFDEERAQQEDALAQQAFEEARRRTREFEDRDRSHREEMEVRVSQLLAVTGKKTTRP
Vif imaging: inhibitors of HIV Vif. HEK293T cells, Vif self-association by quenched fluorescence, imaging, 24 h. inhibition, % at 7.49 µM. 340,000 tested, 0.35% active. AID 602346; in the data active = inhibition above about 50%, passing the limit was not always enough
Runt-CBFb FRET: inhibitors of human RUNX1 Runt domain binding to CBFb. Q01196+Q13951. Cerulean-Runt/Venus-CBFb FRET ratio 530/480, 1 h. inhibition, % at 20 µM. 220,000 tested, 0.46% active;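 active = inhibition over about 50% at 20 µM in the single-dose screen, limit read from the data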;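 note: 0% = DMSO wells and 100% = excess unlabeled CBFb competitor control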
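Doses: 20 µM compound in 1% DMSO | Material: Cerulean-labeled Runt domain protein | Amount: Each fluorescent fusion protein 100 nM | Schedule: Two 1 h room-temperature incubations shielded from light | Measured by: FRET fluorescence | Evaluation: Loss of energy transfer signal | Controls: Unlabeled CBFb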
Rce1 inh: yeast Ras-converting enzyme inhibition. calls only. yeast membranes, quenched prenylated peptide cleavage fluorescence. 290,000 tested, 0.27% active;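 active = fall in fluorescence gain of 50% or more versus controls, with final raw signal at or below 3038400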;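 note: plate controls were neutral control wells for no effect and wells lacking membranes for full effect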
RanGTP-Impb inh: inhibitors of RanGTP-importin-beta interaction, primary screen, biochemical, FRET, CFP-Ran, YFP-importin-beta, homogeneous; cell-free CFP-Ran/YFP-importin-beta FRET ratio; inhibition, % (concentration not given with the values); 300,000 tested, 1.1% active; AID 2216;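 active = more than half of the replicate wells show a fall in the fluorescence ratio signal beyond about 16%, limit read from the data, passing the limit was not always enough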;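 note: 0% = DMSO wells and 100% = Ran loaded with GDP instead of GTP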
* marks the source's active call; other numbers are inactive results.

For COC(=O)c1ccc(Oc2coc3cc(OCc4cnn(-c5ccccc5)c4)ccc3c2=O)cc1 the results were Runt-SMMHC FRET -6.7, Vif imaging 142.1*, Runt-CBFb FRET -3.9, Rce1 inh inactive and RanGTP-Impb inh -0.1.
For Cn1c(=O)c(/C=C/c2ccccc2)nc2ccccc21 the results were Runt-SMMHC FRET 98.8*, Vif imaging -9.4, Runt-CBFb FRET 26.0, Rce1 inh inactive and RanGTP-Impb inh 52.9*.
COc1ncnc2c1ncn2CCCN1CCN(C(=O)C2CC2)CC1 was read as Vif imaging -4.2.
`CCCN(CCC)CCNC(=O)c1cc2c(-c3ccccc3F)nn(C)c2s1` gave Vif imaging 12.4, Rce1 inh active and RanGTP-Impb inh 0.2.
Oc1c(C=Nc2ccc(Cl)cn2)sc2ccccc12 was read as Runt-SMMHC FRET -11.2, Vif imaging 2.6, Runt-CBFb FRET 22.5, Rce1 inh inactive and RanGTP-Impb inh inconclusive.
Screening Cc1cccc(NC(=O)c2cc(S(=O)(=O)N3CCCCC3)c[nH]2)c1C returned Vif imaging 9.5, Rce1 inh active and RanGTP-Impb inh 6.8.
COc1ccc(-n2c(=S)[nH]c3cc(C(=O)NCc4ccco4)ccc3c2=O)c(OC)c1 was read as Runt-SMMHC FRET 0.5, Vif imaging -10.0, Runt-CBFb FRET 1.9, Rce1 inh inactive and RanGTP-Impb inh 0.7.
C=CCN(CC=C)c1ncnc2[nH]ncc12 was read as Vif imaging -10.3.
For Cc1ccc(NC(=O)CC2SC(=NCC3CCCO3)NC2=O)cc1Cl (stereo unspecified) the results were Runt-SMMHC FRET 0.9, Vif imaging 86.6*, Runt-CBFb FRET 0.7, Rce1 inh inactive and RanGTP-Impb inh -1.8.
Screening CC(O)(CC(=O)O)CC(=O)O returned Rce1 inh inactive and RanGTP-Impb inh -1.4.
Cc1cc(C)c2nc(N3CCCN(C(=O)c4ccco4)CC3)c(C#N)cc2c1 was read as Runt-SMMHC FRET 69.9*, Vif imaging 3.4, Runt-CBFb FRET 13.0, Rce1 inh inactive and RanGTP-Impb inh 89.0*.
CCCCOC(=S)NC(=O)c1sc2ccccc2c1Cl was read as Runt-SMMHC FRET 2.9, Vif imaging -0.2, Runt-CBFb FRET 3.1, Rce1 inh inactive and RanGTP-Impb inh 29.4*.
For Cc1ccccc1C(=O)N=c1c(C#N)cc2c(=O)n3cccc(C)c3nc2n1Cc1ccco1 the results were Runt-SMMHC FRET 57.8*, Runt-CBFb FRET 124.0*, Rce1 inh inactive and RanGTP-Impb inh 110.3*.
Screening Cc1ccccc1Cn1ccc(NC(=O)c2cc3nc(-c4ccco4)cc(C(F)(F)F)n3n2)n1 returned Runt-SMMHC FRET -4.1, Vif imaging -4.8, Runt-CBFb FRET 5.0, Rce1 inh inactive and RanGTP-Impb inh 54.2*.
`COc1ccc(C(=O)N2CCC(NC(=O)C(Cc3ccccc3OC)NC(C)=O)CC2)cc1` (stereo unspecified) gave Vif imaging 3.2, Rce1 inh inactive and RanGTP-Impb inh 2.5.
For CC(C)(C)C(=O)Oc1ccc2cc(-c3ccc4ccccc4n3)c(=O)oc2c1 the results were Runt-SMMHC FRET 59.5*, Vif imaging 6.4, Runt-CBFb FRET 19.2, Rce1 inh inactive and RanGTP-Impb inh 28.1*.
Cc1ccc(C(=O)/C=C/c2cn(CN3CCN(C)CC3)c3ccccc23)cc1 was read as Runt-SMMHC FRET -1.0, Vif imaging -3.6, Runt-CBFb FRET 10.0, Rce1 inh inactive and RanGTP-Impb inh 72.5*.
Screening COc1ccc(CN(Cc2cccnc2)S(=O)(=O)c2ccc(-n3cnnn3)c(OC)c2)cc1 returned Vif imaging 21.7, Rce1 inh inactive and RanGTP-Impb inh 0.8.
`COc1ccc(CCn2c(N)c(C(=O)NCc3ccco3)c3nc4ccccc4nc32)cc1OC` gave Runt-SMMHC FRET 24.7, Vif imaging 10.8, Runt-CBFb FRET 7.7, Rce1 inh inactive and RanGTP-Impb inh 39.1*.
Screening NNc1nc2c(-c3ccc(F)cc3)nnn2c2ccccc12 returned Runt-SMMHC FRET -5.0, Vif imaging -4.8, Runt-CBFb FRET 13.3, Rce1 inh inactive and RanGTP-Impb inh 21.2*.
For COc1ccccc1N1CCN(c2cc(=O)n(Cc3ccc(F)cc3)c(=O)[nH]2)CC1 the results were Runt-SMMHC FRET -3.3, Runt-CBFb FRET 0.0, Rce1 inh inactive and RanGTP-Impb inh inconclusive.
For O=S1(=O)[C@H]2C[C@@H]3C=C[C@@]2(CN1Cc1ccc(F)cc1)O3 the results were Vif imaging -3.0, Rce1 inh inactive and RanGTP-Impb inh 2.9.
CCOCCCNC(=O)c1cc2c(-c3ccc(Cl)cc3)nn(C)c2s1 was read as Runt-SMMHC FRET -6.3, Vif imaging -13.2, Runt-CBFb FRET 0.5, Rce1 inh inactive and RanGTP-Impb inh 8.1.
Screening Clc1ccc2nc(N3CCNCC3)nc(-c3ccccc3)c2c1 returned Runt-SMMHC FRET 89.0*, Runt-CBFb FRET 39.3, Rce1 inh inactive and RanGTP-Impb inh 3.9.
Screening CCOCCCn1c(=NC(=O)c2cccnc2)c(C(=O)OCC)cc2c(=O)n3ccccc3nc21 returned Runt-SMMHC FRET 41.7, Vif imaging -2.1, Runt-CBFb FRET 65.1*, Rce1 inh inactive and RanGTP-Impb inh 118.6*.
For COC(=O)c1ccc(C2C(C#N)=C(N)Oc3cc(O)ccc32)cc1 (stereo unspecified) the results were Vif imaging -14.9, Rce1 inh inactive and RanGTP-Impb inh -23.3.
`Oc1ccc(-c2cn3cc(C(F)(F)F)ccc3n2)cc1` gave Runt-SMMHC FRET -0.9, Vif imaging -18.5, Runt-CBFb FRET -2.3, Rce1 inh active and RanGTP-Impb inh -2.0.
`COc1ccc(C(=O)NCCCNc2nc3cc(C)cc(C)c3cc2C#N)cc1` gave Vif imaging 3.7.
CCCn1nnc(NC(=O)C(c2ccccc2)c2ccccc2)n1 was read as Runt-SMMHC FRET -0.6, Vif imaging 50.2*, Runt-CBFb FRET -0.9, Rce1 inh inactive and RanGTP-Impb inh 3.7.
Screening CN=Cc1sc2ccccc2c1O returned Runt-SMMHC FRET 54.2, Vif imaging 3.3, Runt-CBFb FRET 27.9, Rce1 inh inactive and RanGTP-Impb inh 13.4.
Screening CCN(Cc1ccc(OC)c(F)c1)C(=O)/C=C/c1ccc(S(=O)(=O)N2CCOCC2)cc1 returned Vif imaging 1.4.
For COC(=O)C1=CN(c2ccc(F)cc2)C=C(C(=O)OC)C1c1cccc([N+](=O)[O-])c1 the results were Vif imaging -6.8, Rce1 inh inactive and RanGTP-Impb inh -0.1.
For O=C(O)C(c1ccccc1)C1CCCCC1O (stereo unspecified) the results were Vif imaging 27.3.
For O=C(C[C@H]1C(=O)N(CCc2ccccc2)C[C@@H]1Cc1ccccc1)Nc1ccccc1 the results were Vif imaging -2.9, Rce1 inh inactive and RanGTP-Impb inh 2.3.
For Cc1ccc(C(=O)O)cc1-n1c(C)cc(C=O)c1C the results were Runt-SMMHC FRET 90.5*, Runt-CBFb FRET 22.7, Rce1 inh inactive and RanGTP-Impb inh 2.2.
For Cc1ccc(-n2nc3c(N4CCC(C(=O)NCCc5cccs5)CC4)nnc(C)c3c2C)cc1 the results were Vif imaging 51.1*, Rce1 inh inactive and RanGTP-Impb inh -2.2.

Assay outcomes deposited in PubChem BioAssay by several laboratories.
